ChEMBL document CHEMBL3853331, “Preparation, Antiepileptic Activity, and Cardiovascular Safety of Dihydropyrazoles as Brain-Penetrant T-Type Calcium Channel Blockers” (J Med Chem, 2016)
Values after ≈ are worked out from the molar mass of the structure shown.

Legend:
[1] = Cmax in Beagle dog plasma at 10 mg/kg, po; format: ADME, organism-based, Canis lupus familiaris; parameters: dose 10 mg/kg, route oral
Method in brief: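 Beagle dogs given a single oral dose of 10 mg/kg; plasma Cmax and Tmax determined.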

[2] = target: Voltage-dependent T-type calcium channel subunit alpha-1I (Homo sapiens, UniProt Q9P0X4); test: Inhibition of human T-type calcium channel Cav3.3 expressed in CHO cells assessed as inhibition of calcium tail current at -60 mV holding potential measured after 150 secs by QPatch assay; format: cell-based
Method in brief: (§1)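 CHO cells stably expressing human Cav3.1, Cav3.2 or Cav3.3, automated QPatch recording. 3-ms depolarization to +20 mV from a holding potential of -90 or -60 mV. Ca2+ tail current measured at -60 mV. Cs-glutamate internal and TEA-Cl external solution with 5 mM Ca2+. Effect read 150 s after application.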

[3] = Fraction unbound in Wistar rat microsomes; format: ADME, Microsome
Rattus norvegicus [4] = test: Anticonvulsant activity in WAG/Rij rat model of generalized nonconvulsive absence-like epilepsy assessed as decrease in total duration of spontaneous seizures at 100 mg/kg, po administered as single dose at beginning of nocturnal active phase measured over 12 hrs by radiotelometry relative to vehicle control
[5] = target: Voltage-dependent L-type calcium channel subunit alpha-1C (Homo sapiens, UniProt Q13936); test: Inhibition of recombinant […] calcium channel Cav1.2 (unknown origin) expressed in HEK293 cells assessed as inhibition of Kcl-induced calcium influx preincubated for 3 mins prior CaCl2 addition by Fluo-4-AM dye-based FLIPR assay; format: cell-based
Method in brief: (§2)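 HEK293 cells stably expressing the channel, seeded overnight and loaded 1 h at 37°C with 3 µM Fluo-4-AM. Compounds given as a 3-fold dilution series from 10 µM to 0.05 nM and incubated 3 min. For T-type channels, dilutions in TEAC buffer and stimulation with 10 mM final CaCl2. For Cav1.2, dilutions in assay buffer and stimulation with 20 mM final KCl. IC50 from area under the fluorescence trace against vehicle; mean of at least two experiments.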

Rattus norvegicus [6] = organism: Rattus norvegicus; test: Inhibition of Wistar rat brain potassium channel at 10 uM assessed as reduction in slow potassium current at -80 mV holding potential measured after 180 secs
Method in brief: (§3)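 Cortical neurons from E18 Wistar rat embryos, cultured 9-15 days, recorded by manual patch clamp from a holding potential of -80 mV. K+ currents: one 50-ms step to 0 mV, fast as peak outward and slow as end-of-pulse current. Na+ currents: train of fifteen 10-ms steps to 0 mV, peak inward current read at the first and last pulses. Effects read at least 180 s after application.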

Rattus norvegicus [7] = organism: Rattus norvegicus; test: Inhibition of Wistar rat brain potassium channel at 10 uM assessed as reduction in fast potassium current at -80 mV holding potential measured after 180 secs; method in brief: as §3
[8] = target: T1, Voltage-dependent T-type calcium channel subunit alpha-1G (Homo sapiens, UniProt O43497); test: Inhibition of T-type calcium channel Cav3.1 (unknown origin) expressed in HEK293 cells assessed as calcium influx by Fluo-4-AM dye-based FLIPR assay; format: cell-based; method in brief: as §2
[9] = Half life in Wistar rat plasma at 0.2 mg/kg, iv administered 2 hrs after aminobenzotriazol-treatment; format: ADME, organism-based
Method in brief: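 Male Wistar rats dosed iv at 0.2 mg/kg or po at 2 mg/kg. In the inhibited arm, the broad CYP inhibitor aminobenzotriazol was given orally 2 h before dosing. Clearance, Vss and half-life derived from plasma concentrations after the iv dose; Cmax and Tmax from the po dose.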

[10] = Drug uptake in Wistar rat assessed as unbound drug level measured after 1 hr; format: ADME; settings: in vivo
Cytochrome P450 3A4 = Cytochrome P450 3A4 (Homo sapiens, UniProt P08684); test: Inhibition of CYP3A4 (unknown origin) using midazolam as substrate; format: ADME
[11] = target: Voltage-dependent T-type calcium channel subunit alpha-1H (Homo sapiens, UniProt O95180); test: Inhibition of recombinant T-type calcium channel Cav3.2 (unknown origin) expressed in HEK293 cells assessed as inhibition of CaCl2-induced calcium influx preincubated for 3 mins prior CaCl2 addition by Fluo-4-AM dye-based FLIPR assay; format: cell-based
Method in brief: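 HEK293 cells stably expressing Cav3.2, plated overnight at 37°C, loaded 1 h at 37°C with 3 µM Fluo-4-AM in HBSS/Hepes pH 7.4, then washed. Compound in TEAC buffer (100 mM tetraethylammonium chloride, pH 7.2), 3-fold series from 10 µM to 0.05 nM, 3 min before CaCl2 to a final 10 mM. IC50 fitted sigmoidally to the fluorescence AUC against vehicle signal; mean of at least two independent experiments.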

Rattus norvegicus [12] = test: Anticonvulsant activity in WAG/Rij rat model of generalized nonconvulsive absence-like epilepsy assessed as decrease in spontaneous seizures at 100 mg/kg, po administered as single dose at beginning of nocturnal active phase measured over 4 hrs by radiotelometry relative to vehicle control
Rattus norvegicus [13] = test: Cardiovascular toxicity in spontaneously hypertensive rat assessed as induction of AV block type 2 at 100 mg/kg, po by telemetry method; format: organism-based; settings: in vivo
Method in brief: (§4)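 Conscious, freely moving male spontaneously hypertensive rats with telemetry recording MAP, HR and ECG. Single oral dose (5 ml/kg) given as a suspension in 0.5% w/v methylcellulose in water, in the morning during the sleep phase. Vehicle controls run in parallel, n = 8 per group.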

[14] = Unbound drug level in Wistar rat brain at 100 mg/kg, po measured after 1 hr; format: ADME, organism-based; settings: in vivo
[15] = target: T1, Voltage-dependent T-type calcium channel subunit alpha-1G; test: Inhibition of human T-type calcium channel Cav3.1 expressed in CHO cells assessed as inhibition of calcium tail current at -90 mV holding potential measured after 150 secs by QPatch assay; format: cell-based; method in brief: as §1
MDR1 = test: Apparent permeability across apical to basolateral side in MDCK cells expressing MDR1 (unknown origin) at 1 uM; format: ADME, cell-based, Canis lupus familiaris; settings: dog
Method in brief: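 MDR1-transfected MDCK cell monolayers. Compound tested at 1 µM. Apparent permeability measured in both directions, apical to basolateral and basolateral to apical. Efflux ratio taken from the two directional permeabilities.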

Rattus norvegicus [16] = test: Cardiovascular toxicity in spontaneously hypertensive rat assessed as reduction in heart rate at 100 mg/kg, po within 6 hrs post dose; format: organism-based; settings: in vivo; method in brief: as §4
[17] = Intrinsic clearance in rat hepatocytes; format: ADME, cell-based, Hepatocyte
Rattus norvegicus [18] = organism: Rattus norvegicus; test: Inhibition of Wistar rat brain neuronal sodium channel assessed as reduction in peak inward current at 10 uM measured during first peak; method in brief: as §3
[19] = Aqueous solubility of the compound at pH 4 by UV-HPLC method; format: physicochemical
Method in brief: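 Compound dispensed from a 10 mM DMSO stock and the solvent evaporated. Residue stirred 24 h at room temperature in buffer: citrate (55 mM) pH 4.0 or phosphate (67 mM) pH 7.0. Mixture filtered by centrifugation. Filtrate concentration measured by HPLC-UV against calibration solutions.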

[20] = Drug uptake in Wistar rat brain at 10 mg/kg, po measured after 1 hr; format: ADME, organism-based; settings: read-out: Drug uptake
Method in brief: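 Male Wistar rats given oral doses of 10, 30 or 100 mg/kg. Plasma, brain and CSF collected at 1 h, and at 3 h for the 10 mg/kg dose; compound concentrations measured in each.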

[21] = Oral bioavailability in Wistar rat plasma at 2 mg/kg; format: ADME, organism-based
[22] = Metabolic stability in human microsomes measured per mg protein; format: ADME, Microsome
[23] = Plasma concentration in Wistar rat at 30 mg/kg, po measured after 1 hr; format: ADME, organism-based

T1 sequence (O43497 whole entry): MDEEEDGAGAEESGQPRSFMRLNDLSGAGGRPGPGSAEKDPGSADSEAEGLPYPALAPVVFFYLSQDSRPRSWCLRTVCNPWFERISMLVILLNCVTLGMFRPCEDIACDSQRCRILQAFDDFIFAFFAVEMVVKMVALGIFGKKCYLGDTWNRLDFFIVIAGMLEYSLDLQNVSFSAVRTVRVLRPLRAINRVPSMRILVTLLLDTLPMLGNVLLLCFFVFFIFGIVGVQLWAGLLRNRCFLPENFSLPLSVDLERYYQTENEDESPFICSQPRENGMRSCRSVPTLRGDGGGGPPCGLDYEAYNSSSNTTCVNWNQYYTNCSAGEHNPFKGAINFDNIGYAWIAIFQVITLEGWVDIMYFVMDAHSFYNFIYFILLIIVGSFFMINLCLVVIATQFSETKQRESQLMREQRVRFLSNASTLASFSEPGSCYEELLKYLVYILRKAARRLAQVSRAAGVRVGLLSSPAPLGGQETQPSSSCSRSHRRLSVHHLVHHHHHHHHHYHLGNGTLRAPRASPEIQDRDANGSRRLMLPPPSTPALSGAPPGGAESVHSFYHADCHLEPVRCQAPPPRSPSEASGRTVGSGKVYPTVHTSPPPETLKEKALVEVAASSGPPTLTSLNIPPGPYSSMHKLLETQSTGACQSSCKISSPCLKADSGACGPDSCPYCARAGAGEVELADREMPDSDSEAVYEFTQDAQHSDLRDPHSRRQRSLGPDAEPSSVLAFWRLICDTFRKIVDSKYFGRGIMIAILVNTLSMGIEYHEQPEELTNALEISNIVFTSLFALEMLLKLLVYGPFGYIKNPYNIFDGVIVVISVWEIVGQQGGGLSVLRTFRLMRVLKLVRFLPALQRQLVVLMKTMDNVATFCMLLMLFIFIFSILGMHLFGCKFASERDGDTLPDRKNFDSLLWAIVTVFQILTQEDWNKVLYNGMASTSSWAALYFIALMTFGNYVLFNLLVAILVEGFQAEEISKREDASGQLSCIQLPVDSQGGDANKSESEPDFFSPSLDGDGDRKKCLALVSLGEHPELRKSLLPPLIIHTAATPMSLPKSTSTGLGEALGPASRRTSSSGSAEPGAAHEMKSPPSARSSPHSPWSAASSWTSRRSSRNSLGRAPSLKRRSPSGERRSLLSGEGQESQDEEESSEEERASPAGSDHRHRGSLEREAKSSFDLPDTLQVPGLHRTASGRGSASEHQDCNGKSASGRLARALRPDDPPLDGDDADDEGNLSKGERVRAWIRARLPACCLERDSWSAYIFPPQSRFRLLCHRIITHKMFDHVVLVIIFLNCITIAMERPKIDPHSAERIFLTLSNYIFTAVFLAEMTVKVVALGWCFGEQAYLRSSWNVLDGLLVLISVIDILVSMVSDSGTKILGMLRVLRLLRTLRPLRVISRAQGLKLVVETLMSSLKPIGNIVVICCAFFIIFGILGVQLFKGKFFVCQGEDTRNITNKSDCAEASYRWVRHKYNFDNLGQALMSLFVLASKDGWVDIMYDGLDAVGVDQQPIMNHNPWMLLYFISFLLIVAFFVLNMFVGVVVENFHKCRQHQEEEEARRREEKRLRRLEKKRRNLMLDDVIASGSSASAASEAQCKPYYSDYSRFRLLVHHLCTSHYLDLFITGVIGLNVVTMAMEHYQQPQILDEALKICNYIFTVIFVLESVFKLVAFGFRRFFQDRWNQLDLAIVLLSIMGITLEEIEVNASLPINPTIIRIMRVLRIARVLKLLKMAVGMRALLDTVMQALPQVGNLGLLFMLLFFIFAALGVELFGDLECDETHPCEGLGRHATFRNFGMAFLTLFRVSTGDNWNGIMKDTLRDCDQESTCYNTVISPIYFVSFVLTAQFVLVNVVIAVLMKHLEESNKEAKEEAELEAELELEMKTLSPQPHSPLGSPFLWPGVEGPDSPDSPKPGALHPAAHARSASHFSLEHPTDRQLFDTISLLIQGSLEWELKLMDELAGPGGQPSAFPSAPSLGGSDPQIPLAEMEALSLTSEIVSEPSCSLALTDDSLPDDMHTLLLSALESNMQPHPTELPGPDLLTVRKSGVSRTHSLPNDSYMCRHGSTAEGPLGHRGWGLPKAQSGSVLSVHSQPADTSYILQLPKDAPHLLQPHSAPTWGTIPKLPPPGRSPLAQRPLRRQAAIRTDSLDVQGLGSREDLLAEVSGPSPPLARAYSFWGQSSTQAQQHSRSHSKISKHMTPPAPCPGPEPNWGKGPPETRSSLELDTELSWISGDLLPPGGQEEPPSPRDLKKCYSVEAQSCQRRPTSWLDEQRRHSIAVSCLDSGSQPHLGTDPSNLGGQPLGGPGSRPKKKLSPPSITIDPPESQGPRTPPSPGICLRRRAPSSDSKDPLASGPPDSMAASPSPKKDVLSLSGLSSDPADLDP
Chain of Voltage-dependent T-type calcium channel subunit alpha-1I (Q9P0X4 whole entry): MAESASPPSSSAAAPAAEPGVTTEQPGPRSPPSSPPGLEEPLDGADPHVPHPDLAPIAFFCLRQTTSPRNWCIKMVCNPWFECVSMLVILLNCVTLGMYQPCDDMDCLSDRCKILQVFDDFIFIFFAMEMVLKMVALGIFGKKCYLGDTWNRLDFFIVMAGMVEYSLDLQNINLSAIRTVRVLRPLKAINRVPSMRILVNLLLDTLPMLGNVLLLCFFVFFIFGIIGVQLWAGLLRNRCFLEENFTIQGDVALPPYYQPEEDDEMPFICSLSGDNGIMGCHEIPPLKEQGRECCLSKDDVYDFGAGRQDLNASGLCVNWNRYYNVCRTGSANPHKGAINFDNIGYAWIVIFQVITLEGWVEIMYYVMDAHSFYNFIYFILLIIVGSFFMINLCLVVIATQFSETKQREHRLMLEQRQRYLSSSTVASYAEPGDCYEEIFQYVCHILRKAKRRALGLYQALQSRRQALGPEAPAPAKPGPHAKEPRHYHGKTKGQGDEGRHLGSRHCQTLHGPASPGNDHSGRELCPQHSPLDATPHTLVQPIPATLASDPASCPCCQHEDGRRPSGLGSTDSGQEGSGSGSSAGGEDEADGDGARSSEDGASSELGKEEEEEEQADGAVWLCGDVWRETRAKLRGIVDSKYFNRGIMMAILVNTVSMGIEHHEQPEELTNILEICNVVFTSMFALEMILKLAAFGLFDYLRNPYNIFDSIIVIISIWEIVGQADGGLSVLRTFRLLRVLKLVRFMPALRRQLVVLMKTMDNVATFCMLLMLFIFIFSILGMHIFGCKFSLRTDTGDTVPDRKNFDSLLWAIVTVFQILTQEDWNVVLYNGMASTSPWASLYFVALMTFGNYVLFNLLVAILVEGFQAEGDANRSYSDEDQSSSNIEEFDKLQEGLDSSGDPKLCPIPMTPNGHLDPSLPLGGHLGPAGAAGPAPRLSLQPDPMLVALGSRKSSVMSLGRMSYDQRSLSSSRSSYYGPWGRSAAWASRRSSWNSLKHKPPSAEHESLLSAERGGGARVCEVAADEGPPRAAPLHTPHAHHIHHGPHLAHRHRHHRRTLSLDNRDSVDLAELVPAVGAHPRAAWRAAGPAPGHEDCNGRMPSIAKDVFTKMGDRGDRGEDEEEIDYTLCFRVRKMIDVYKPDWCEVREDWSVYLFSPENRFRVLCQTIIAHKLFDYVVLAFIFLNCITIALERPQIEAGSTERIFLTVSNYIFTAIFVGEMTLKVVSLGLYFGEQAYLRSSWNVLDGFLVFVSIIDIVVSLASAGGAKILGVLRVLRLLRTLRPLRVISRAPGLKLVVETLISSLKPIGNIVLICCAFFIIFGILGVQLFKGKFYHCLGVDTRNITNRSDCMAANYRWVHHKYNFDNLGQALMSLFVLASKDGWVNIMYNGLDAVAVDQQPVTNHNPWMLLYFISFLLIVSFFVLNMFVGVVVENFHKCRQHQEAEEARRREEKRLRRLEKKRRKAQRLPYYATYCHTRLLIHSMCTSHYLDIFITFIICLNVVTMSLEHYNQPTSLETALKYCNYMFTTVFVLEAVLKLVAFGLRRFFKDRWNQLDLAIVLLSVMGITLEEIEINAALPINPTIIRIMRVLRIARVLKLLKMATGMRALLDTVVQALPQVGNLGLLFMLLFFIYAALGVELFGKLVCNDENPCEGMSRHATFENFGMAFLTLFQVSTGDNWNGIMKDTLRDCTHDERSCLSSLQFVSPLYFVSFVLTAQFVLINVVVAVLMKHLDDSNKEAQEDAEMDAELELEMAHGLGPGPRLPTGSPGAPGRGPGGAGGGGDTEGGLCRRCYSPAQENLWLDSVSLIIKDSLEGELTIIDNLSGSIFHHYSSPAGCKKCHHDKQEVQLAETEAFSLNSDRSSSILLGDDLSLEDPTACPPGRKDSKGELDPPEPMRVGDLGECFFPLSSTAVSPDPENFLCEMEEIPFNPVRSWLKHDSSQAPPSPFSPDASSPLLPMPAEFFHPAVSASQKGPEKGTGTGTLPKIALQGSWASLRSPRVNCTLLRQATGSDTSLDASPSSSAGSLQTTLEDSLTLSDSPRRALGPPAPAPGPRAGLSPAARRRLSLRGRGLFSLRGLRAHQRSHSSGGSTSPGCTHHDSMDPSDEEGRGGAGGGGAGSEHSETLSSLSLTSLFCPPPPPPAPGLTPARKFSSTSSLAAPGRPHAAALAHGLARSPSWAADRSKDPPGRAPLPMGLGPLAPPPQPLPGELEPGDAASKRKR
Chain of Cytochrome P450 3A4 (P08684 whole entry): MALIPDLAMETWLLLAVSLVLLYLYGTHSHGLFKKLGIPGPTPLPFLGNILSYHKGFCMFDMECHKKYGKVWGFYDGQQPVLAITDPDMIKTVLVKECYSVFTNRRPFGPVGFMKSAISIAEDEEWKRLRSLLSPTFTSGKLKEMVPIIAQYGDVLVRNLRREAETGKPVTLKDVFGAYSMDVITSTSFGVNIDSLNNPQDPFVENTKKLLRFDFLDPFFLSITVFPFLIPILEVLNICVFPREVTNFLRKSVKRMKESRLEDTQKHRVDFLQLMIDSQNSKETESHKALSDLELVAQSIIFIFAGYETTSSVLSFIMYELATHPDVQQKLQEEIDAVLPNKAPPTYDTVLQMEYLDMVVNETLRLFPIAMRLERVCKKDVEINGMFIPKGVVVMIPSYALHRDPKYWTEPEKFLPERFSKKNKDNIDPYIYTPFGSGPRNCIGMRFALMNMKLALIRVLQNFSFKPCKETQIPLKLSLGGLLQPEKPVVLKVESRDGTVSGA

O=C(Nc1ccc(F)cc1)N1N=C(c2ccncc2)CC1c1ccc(F)cc1 (stereo not given)
Cmax [1]: 160 nM
IC50 [2]: 2000 nM
fraction unbound [3]: 0.5
inhibition in vivo at 100 mg/kg (Rattus norvegicus [4]): 62.2%
IC50 [5]: 6400 nM
inhibition (Rattus norvegicus [6]): 3%
inhibition (Rattus norvegicus [7]): 18%
IC50 [8]: 29 nM
half-life [9]: 120 h
Drug uptake(free) [10]: 37 nM
IC50 (Cytochrome P450 3A4): 18000 nM
IC50 [11]: 33 nM
inhibition in vivo at 100 mg/kg (Rattus norvegicus [12]): > 99%
Activity (Rattus norvegicus [13]): Toxic
Drug uptake(free) [14]: 128 nM
IC50 [15]: 1800 nM
Papp A→B at 1 µM (MDR1): 45 ×10⁻⁶ cm/s
Activity (Rattus norvegicus [16]): Non-Toxic
CLH [17]: 5.7 µL/min
inhibition (Rattus norvegicus [18]): 15%
solubility [19]: 33 µg/mL (≈ 87.2 µM)
concentration at 1 h [20]: 800 nM
bioavailability [21]: 4%
microsomal CLint [22]: 21 µL/min/mg
concentration at 1 h [23]: 630 nM
